# Results as given in ChEMBL document CHEMBL1134558, “Discovery of estrogen sulfotransferase inhibitors from a purine library screen” (J Med Chem, 2001).
# Biological target: T1, Sulfotransferase 1E1 (Mus musculus, UniProt P49891)
# T1 sequence (P49891 whole entry): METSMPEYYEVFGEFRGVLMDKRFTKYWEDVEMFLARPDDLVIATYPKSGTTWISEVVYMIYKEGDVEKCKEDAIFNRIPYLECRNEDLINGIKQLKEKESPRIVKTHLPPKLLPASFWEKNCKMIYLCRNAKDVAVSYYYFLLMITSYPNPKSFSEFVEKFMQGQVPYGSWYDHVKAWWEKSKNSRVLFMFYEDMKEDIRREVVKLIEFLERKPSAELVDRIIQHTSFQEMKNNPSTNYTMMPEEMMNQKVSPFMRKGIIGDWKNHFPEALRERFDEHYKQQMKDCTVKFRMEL
# Experiment: Inhibition of estrogen sulfotransferase (EST) in TLC radiolabel transfer assay
# In short: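 Murine EST expressed and purified as an N-terminal GST fusion. Transfer of ³⁵S-sulfate from ³⁵S-PAPS to estrone acceptor; extent of reaction measured by TLC separation and phosphorimaging. IC50 values taken from this radiolabel transfer assay. In the screen each compound was tested at 100 μM, with >70% inhibition scored as a hit.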
row,IC50 [µM],Structure (SMILES)
1,60,COc1ccc(CNc2nc(N[C@H](CO)CC(C)C)nc3c2ncn3C(C)C)cc1
2,> 200,Cn1cnc2c(N(CCO)CCO)nc(NCC(N)=O)nc21
3,80,COc1ccc(CNc2nc(N3CCN(C)CC3)nc3c2ncn3C(C)C)cc1
4,30,Cn1cnc2c(NCc3ccccc3N)nc(NCC(N)=O)nc21
5,100,Cn1cnc2c(N(CCO)CCNCCO)nc(NCC(N)=O)nc21
6,35,Cn1cnc2c(NCc3ccc(Cl)cc3)nc(NCC(N)=O)nc21
7,0.5,COc1ccc(CNc2nc(N3CCCCCC3)nc3c2ncn3C(C)C)cc1
8,72,CC(C)n1cnc2c(NCc3ccc(N)cc3)nc(NCCCCC(=O)C3CSC(=O)N3)nc21 (configuration not stated)
9,60,Cn1cnc2c(NCc3cc(Cl)cc(Cl)c3)nc(NCC(N)=O)nc21
10,60,CC(O)CNc1nc(NCC(N)=O)nc2c1ncn2C (configuration not stated)
11,> 200,O=[N+]([O-])c1ccc(CNc2nc(NCC3CCCCC3)c3ncn(CCO)c3n2)cc1
12,30,COc1ccc(CNc2nc(NCc3ccccc3)nc3c2ncn3CCO)cc1
